Published values pooled from the literature.
Compare with care: the assays were run in different laboratories.
Target: Mitogen-activated protein kinase kinase kinase 3 (MAP3K3, Homo sapiens, UniProt Q99759)
One construct used (Q99759 1-626): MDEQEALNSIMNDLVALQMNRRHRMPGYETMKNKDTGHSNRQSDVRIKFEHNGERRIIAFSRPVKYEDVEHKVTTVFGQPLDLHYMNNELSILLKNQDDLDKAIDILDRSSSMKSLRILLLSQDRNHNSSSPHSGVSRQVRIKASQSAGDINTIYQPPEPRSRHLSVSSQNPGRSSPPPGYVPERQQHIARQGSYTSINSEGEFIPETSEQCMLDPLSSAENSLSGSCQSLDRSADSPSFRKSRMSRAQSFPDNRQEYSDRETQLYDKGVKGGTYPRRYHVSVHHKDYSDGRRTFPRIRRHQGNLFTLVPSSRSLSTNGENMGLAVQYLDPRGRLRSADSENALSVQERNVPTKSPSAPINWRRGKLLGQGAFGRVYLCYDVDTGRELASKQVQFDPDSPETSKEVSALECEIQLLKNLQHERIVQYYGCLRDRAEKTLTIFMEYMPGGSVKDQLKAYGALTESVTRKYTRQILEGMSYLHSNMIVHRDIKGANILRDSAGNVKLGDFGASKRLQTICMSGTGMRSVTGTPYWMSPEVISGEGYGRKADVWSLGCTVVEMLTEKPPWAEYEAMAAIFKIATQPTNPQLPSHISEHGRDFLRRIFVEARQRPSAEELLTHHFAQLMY

| Compound | assay | conditions | remaining binding |
| --- | --- | --- | --- |
| Cc1cc(NC(=O)c2cccc(S(F)(F)(F)(F)F)c2)cc(-n2ccn3nc(-c4cccnc4)cc23)c1 | cell-free assay, competition with immobilised ligand | 1 µM | 87.9% |
| CN(CCCC(F)(F)F)c1nccc(-c2cnn3ncccc23)n1 | binding | 1 µM | 99% |
| Cc1cnc(Nc2ccc(C(=O)N3CCC(N4CCCC4)CC3)cc2)nc1-c1cc2ccccc2s1 | binding, competition with immobilised ligand | 1 µM | 19% |
| COc1cnc(Nc2cccc(S(N)(=O)=O)c2)nc1N1CCN(c2ccccc2)C(=O)C1 | binding, competition with immobilised ligand | 1 µM | 84% |
| C=CC(=O)N1CCC(C(=O)NCC(=O)N2CCN(c3nc(-c4cnc(N)nc4C(F)F)nc(N4CCOCC4)n3)CC2)CC1 | binding, competition with immobilised ligand | 1 µM | 99% |
| COc1ccc2c(O[C@@H]3C[C@H]4C(=O)N[C@]5(C(=O)O)CC5/C=C\CCCCC[C@H](NC(=O)OC5CCCC5)C(=O)N4C3)cc(-c3csc(NC(=O)C(C)C)n3)nc2c1C (stereo partly shown) | cell-free assay, competition with immobilised ligand | 1 µM | 79% |
| O=C(c1ccc(Nc2nccc(-c3cc4ccccc4s3)n2)cc1)N1CCC(N2CCCC2)CC1 | binding, competition with immobilised ligand | 1 µM | 61% |
| N[C@@H]1CCN(c2nccc(-c3cnn4ncccc34)n2)C1 | binding | 1 µM | 100% |
| CC(=O)N1CCC(c2ccc(C(=O)NC(=N)N)cc2C(F)(F)F)CC1 | cell-free assay, competition with immobilised ligand | 1 µM | 90% |
| FC(F)(F)Oc1cccc(-c2cnc3ccc(-c4ccncc4)nn23)c1 | cell-free assay, competition with immobilised ligand | 5 µM | 51% |
| COc1ncc2cc3ccccc3nc2c1C#N | cell-free assay, competition with immobilised ligand | 5 µM | 95% |
| O=C(c1ccc(Nc2ncc(Cl)c(-c3ccc(Cl)s3)n2)cc1)N1CCC(N2CCCC2)CC1 | binding, competition with immobilised ligand | 1 µM | 6.3% |
| CC(=O)Nc1c(C(C)=O)c(=O)n(C)c2nc(-c3ccc(Cl)cc3Cl)c(-c3ccc(Cl)cc3)cc12 | cell-free assay, competition with immobilised ligand | 1 µM | 100% |
| CN(C)c1nccc(-c2cnc3ncccn23)n1 | binding | 1 µM | 44% |
| O=C(Nc1c[nH]nc1C(=O)NC1CCNCC1)c1cc(F)cc(F)c1 | binding, competition with immobilised ligand | 1 µM | 89% |
| CC1CCCN1c1nccc(-c2cnn3ncccc23)n1 (stereo not shown) | binding | 1 µM | 97% |
| CCN1CCN(Cc2ccc(C(=O)Nc3ccc(C)c(Oc4ccc5c(c4)CC(=O)N5)c3)cc2C(F)(F)F)CC1 | binding, competition with immobilised ligand | 1 µM | 100% |
| Cc1cnn2ncc(-c3ccnc(N(C)C)n3)c2c1 | binding | 1 µM | 47% |
| C[C@@H](c1cccc(C#N)c1)n1cc(Cl)cc(C(N)=O)c1=N | cell-free assay, competition with immobilised ligand | 1 µM | 95% |
| C[C@@H]1CCN(c2nccc(-c3cnn4ncccc34)n2)C1 | binding | 1 µM | 80% |
| c1cncc(-c2cccc(Nc3nccc(NC4CCCCC4)n3)c2)c1 | binding, competition with immobilised ligand | 10 µM | 41% |
| CS(=O)(=O)NCC[C@H](NC(=O)c1cncc2c1cnn2-c1ccc(F)cc1)c1ccnc(S(C)(=O)=O)c1 | cell-free assay, competition with immobilised ligand | 1 µM | 100% |
